Results from ChEMBL document CHEMBL4665671 (ACS Med Chem Lett, 2019).
In brackets after ≈: the same amount, converted by molar mass. Activity calls are given as the source filed them. No cut-off for these calls is given here.

Experiments:
mTORC2 = mTORC2 (Homo sapiens, UniProt P42345); assay: Inhibition of mTORC2 in human A2058 cells assessed as reduction in PKB phosphorylation at S473 residue incubated for 1 hr by Western blot analysis; format: cell-based
mTORC1 = mTORC1 (Homo sapiens, UniProt P42345); assay: Inhibition of mTORC1 in human A2058 cells assessed as reduction in ribosomal protein S6 phosphorylation at Ser235/236 residues incubated for 1 hr by Western blot analysis; format: cell-based
[1] = molecular target: Phosphatidylinositol 4,5-bisphosphate 3-kinase catalytic subunit alpha isoform (Homo sapiens, UniProt P42336); assay: Displacement of alexa fluor 647-labeled kinase tracer 314 from recombinant N-terminal His6-tagged p110alpha (unknown origin) by TR-FRET assay
Chain of Phosphatidylinositol 4,5-bisphosphate 3-kinase catalytic subunit alpha isoform (P42336 whole entry, the tested form may be a part, canonical isoform): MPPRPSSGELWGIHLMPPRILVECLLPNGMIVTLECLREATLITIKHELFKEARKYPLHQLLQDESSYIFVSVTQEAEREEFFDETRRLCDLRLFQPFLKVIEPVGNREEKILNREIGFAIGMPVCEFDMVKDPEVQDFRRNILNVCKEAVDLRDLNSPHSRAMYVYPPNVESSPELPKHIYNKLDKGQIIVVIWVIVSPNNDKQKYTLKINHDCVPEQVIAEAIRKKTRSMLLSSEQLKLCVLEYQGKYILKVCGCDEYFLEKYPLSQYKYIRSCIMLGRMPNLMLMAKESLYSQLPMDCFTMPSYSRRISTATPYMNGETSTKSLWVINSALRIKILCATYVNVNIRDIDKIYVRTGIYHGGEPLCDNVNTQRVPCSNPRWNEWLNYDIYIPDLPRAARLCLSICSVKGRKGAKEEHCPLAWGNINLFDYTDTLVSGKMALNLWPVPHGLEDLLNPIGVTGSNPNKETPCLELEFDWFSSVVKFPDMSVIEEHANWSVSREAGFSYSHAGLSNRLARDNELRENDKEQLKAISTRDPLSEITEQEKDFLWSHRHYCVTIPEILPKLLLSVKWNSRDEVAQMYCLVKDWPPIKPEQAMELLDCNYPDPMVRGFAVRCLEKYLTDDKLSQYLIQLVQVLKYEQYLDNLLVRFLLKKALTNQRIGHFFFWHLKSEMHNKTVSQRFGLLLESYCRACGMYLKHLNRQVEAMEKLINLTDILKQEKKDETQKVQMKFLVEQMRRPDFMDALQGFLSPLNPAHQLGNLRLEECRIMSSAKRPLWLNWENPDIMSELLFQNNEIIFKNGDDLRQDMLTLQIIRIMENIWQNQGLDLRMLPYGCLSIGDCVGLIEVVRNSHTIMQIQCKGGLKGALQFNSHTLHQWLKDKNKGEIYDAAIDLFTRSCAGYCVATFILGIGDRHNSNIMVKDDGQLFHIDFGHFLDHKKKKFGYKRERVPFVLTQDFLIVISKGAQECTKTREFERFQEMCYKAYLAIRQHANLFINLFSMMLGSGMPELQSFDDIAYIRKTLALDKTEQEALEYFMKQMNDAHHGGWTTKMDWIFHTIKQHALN

[2] = molecular target: T1, Serine/threonine-protein kinase mTOR (Homo sapiens, UniProt P42345); assay: Displacement of alexa fluor 647-labeled kinase tracer 314 from recombinant human N-terminal GST-fused mTOR (1360 to 2549 residues) expressed in baculovirus expression system by TR-FRET assay
[3] = Permeability of the compound in PBS at pH 7.4 incubated for 2 hrs under shaking condition by PAMPA; format: ADME; details: pH 7.4, 2 h
[4] = Thermodynamic solubility of the compound in buffer at pH 1.2 to 6.8 incubated for 24 hrs under agitation condition by shake flask method; format: physicochemical; details: read-out: Therm_solubility
[5] = Thermodynamic solubility of the compound in buffer at pH 1.2 incubated for 24 hrs under agitation condition by shake flask method; format: physicochemical; details: read-out: Therm_solubility
Cytochrome P450 1A2 = molecular target: T2, Cytochrome P450 1A2 (Homo sapiens, UniProt P05177); assay: Inhibition of CYP1A2 (unknown origin) by fluorescence assay; format: ADME
T2 sequence (P05177 whole entry): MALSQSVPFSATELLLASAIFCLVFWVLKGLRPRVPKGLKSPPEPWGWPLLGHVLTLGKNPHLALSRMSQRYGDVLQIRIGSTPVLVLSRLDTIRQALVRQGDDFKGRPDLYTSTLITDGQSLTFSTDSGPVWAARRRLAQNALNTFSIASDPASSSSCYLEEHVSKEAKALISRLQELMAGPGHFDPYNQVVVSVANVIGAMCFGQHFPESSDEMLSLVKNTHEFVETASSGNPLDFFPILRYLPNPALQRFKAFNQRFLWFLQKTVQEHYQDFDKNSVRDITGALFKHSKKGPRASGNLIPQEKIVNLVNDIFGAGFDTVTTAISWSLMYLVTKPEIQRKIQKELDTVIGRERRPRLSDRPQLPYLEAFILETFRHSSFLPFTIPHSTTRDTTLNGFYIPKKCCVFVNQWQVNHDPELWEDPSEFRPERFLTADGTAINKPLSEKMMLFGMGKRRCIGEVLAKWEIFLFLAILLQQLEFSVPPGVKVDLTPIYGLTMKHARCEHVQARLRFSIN

Cytochrome P450 2C19 = Cytochrome P450 2C19 (Homo sapiens, UniProt P33261); assay: Inhibition of CYP2C19 (unknown origin) by fluorescence assay; format: ADME
Chain of Cytochrome P450 2C19 (P33261 whole entry): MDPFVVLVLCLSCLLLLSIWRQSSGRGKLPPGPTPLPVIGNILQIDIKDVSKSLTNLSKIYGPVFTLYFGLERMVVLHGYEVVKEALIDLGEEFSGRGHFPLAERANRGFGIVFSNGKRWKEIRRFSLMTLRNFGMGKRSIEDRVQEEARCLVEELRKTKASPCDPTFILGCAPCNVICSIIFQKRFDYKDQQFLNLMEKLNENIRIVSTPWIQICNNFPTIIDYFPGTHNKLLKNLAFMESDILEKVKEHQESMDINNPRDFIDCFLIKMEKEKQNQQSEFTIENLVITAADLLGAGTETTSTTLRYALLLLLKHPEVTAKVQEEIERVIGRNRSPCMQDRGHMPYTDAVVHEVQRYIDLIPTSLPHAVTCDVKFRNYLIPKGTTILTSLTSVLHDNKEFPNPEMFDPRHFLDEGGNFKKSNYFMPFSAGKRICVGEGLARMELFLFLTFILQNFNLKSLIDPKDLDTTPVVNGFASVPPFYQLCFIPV

Cytochrome P450 2D6 = Cytochrome P450 2D6 (Homo sapiens, UniProt P10635); assay: Inhibition of CYP2D6 (unknown origin) by fluorescence assay; format: ADME
Chain of Cytochrome P450 2D6 (P10635 whole entry): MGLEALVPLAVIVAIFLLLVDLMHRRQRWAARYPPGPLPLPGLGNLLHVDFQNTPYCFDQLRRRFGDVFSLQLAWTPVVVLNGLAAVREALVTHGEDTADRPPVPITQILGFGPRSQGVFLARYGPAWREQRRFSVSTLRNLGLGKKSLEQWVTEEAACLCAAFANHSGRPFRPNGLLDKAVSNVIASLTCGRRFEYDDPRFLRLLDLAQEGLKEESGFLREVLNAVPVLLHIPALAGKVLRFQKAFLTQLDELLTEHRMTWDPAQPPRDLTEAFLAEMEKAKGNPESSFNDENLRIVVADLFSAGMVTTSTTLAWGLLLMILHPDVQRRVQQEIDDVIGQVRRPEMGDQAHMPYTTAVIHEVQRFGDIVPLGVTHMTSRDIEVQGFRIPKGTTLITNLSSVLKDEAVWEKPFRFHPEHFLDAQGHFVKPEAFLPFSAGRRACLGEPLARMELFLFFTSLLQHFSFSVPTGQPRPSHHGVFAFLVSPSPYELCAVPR

Cytochrome P450 3A4 = Cytochrome P450 3A4 (Homo sapiens, UniProt P08684); assay: Inhibition of CYP3A4 (unknown origin) by fluorescence assay; format: ADME
Chain of Cytochrome P450 3A4 (P08684 whole entry): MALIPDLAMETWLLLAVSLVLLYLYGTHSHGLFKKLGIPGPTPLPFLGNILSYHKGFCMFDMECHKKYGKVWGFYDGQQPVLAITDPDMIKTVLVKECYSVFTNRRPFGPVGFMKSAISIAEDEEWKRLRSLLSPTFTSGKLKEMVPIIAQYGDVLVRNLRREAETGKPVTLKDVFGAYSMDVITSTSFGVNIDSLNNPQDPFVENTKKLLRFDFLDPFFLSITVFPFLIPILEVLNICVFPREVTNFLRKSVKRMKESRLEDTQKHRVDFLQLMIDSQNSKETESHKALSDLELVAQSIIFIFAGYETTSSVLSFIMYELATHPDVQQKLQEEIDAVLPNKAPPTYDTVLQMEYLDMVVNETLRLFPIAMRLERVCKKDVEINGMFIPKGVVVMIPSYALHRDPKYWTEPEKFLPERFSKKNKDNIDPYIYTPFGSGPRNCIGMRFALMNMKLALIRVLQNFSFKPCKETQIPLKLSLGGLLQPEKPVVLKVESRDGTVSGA

[6] = Clearance in rat cryopreserved hepatocytes assessed per 10^6 cells at 2.5 uM measured up to 90 mins by LC-MS/MS analysis; format: ADME, cell-based, Hepatocyte; details: 1.5 h
In short: (§1)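 Cultured rat, mouse, dog and human hepatocytes were incubated with compound. Clearance and half-life were measured. Each experiment was run with n = 3.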

[7] = Clearance in mouse cryopreserved hepatocytes assessed per 10^6 cells at 2.5 uM measured up to 90 mins by LC-MS/MS analysis; format: ADME, cell-based, Hepatocyte; details: 1.5 h; in short: as §1
[8] = Clearance in dog cryopreserved hepatocytes assessed per 10^6 cells at 2.5 uM measured up to 90 mins by LC-MS/MS analysis; format: ADME, cell-based, Canis lupus familiaris, Hepatocyte; details: 1.5 h; in short: as §1
[9] = Clearance in human cryopreserved hepatocytes assessed per 10^6 cells at 2.5 uM measured up to 90 mins by LC-MS/MS analysis; format: ADME, cell-based, Hepatocyte; details: 1.5 h; in short: as §1
[10] = Half life in rat cryopreserved hepatocytes at 2.5 uM measured up to 90 mins by LC-MS/MS analysis; format: ADME, cell-based, Hepatocyte; details: 1.5 h; in short: as §1
[11] = Half life in mouse cryopreserved hepatocytes at 2.5 uM measured up to 90 mins by LC-MS/MS analysis; format: ADME, cell-based, Hepatocyte; details: 1.5 h; in short: as §1
[12] = Half life in dog cryopreserved hepatocytes at 2.5 uM measured up to 90 mins by LC-MS/MS analysis; format: ADME, cell-based, Canis lupus familiaris, Hepatocyte; details: 1.5 h; in short: as §1
[13] = Half life in human cryopreserved hepatocytes at 2.5 uM measured up to 90 mins by LC-MS/MS analysis; format: ADME, cell-based, Hepatocyte; details: 1.5 h; in short: as §1
[14] = Cmax in C57BL/6J mouse plasma at 10 mg/kg, po after 1 hr by UHPLC-MS analysis; format: ADME, organism-based; parameters: route oral, dose 10 mg/kg, time 1 hrs; details: in vivo
In short: (§2)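 Male C57BL/6J mice, single oral dose 10 mg/kg. Compound extracted from plasma, brain and thigh muscle at set time points over 8 h and quantified by LC–MS. n = 3, mean per time point.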

[15] = Tmax in C57BL/6J mouse plasma at 10 mg/kg, po by UHPLC-MS analysis; format: ADME, organism-based; in short: as §2
[16] = Half life in C57BL/6J mouse plasma at 10 mg/kg, po by UHPLC-MS analysis; format: ADME, organism-based; in short: as §2
[17] = AUC (0 to 8 hrs) in C57BL/6J mouse plasma at 10 mg/kg, po by UHPLC-MS analysis; format: ADME, organism-based; parameters: time < 8 hr, route oral, dose 10 mg/kg; details: in vivo; in short: as §2
[18] = Clearance in C57BL/6J mouse plasma at 10 mg/kg, po by UHPLC-MS analysis; format: ADME, organism-based
In short: (§3)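 Male C57BL/6J mice given a single oral 10 mg/kg dose. Plasma, brain and thigh muscle sampled at set times up to 8 h. Compound extracted from each tissue and quantified by LC–MS. n = 3, mean per time point.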

[19] = Cmax in C57BL/6J mouse brain at 10 mg/kg, po after 30 mins by UHPLC-MS analysis; format: ADME, organism-based; parameters: route oral, dose 10 mg/kg, time 30 min; in short: as §2
[20] = Tmax in C57BL/6J mouse brain at 10 mg/kg, po by UHPLC-MS analysis; format: ADME, organism-based; in short: as §2
[21] = Half life in C57BL/6J mouse brain at 10 mg/kg, po by UHPLC-MS analysis; format: ADME, organism-based; in short: as §2
[22] = AUC (0 to 8 hrs) in C57BL/6J mouse brain at 10 mg/kg, po by UHPLC-MS analysis; format: ADME, organism-based; parameters: time < 8 hr, route oral, dose 10 mg/kg; details: in vivo; in short: as §2
[23] = Cmax in C57BL/6J mouse thigh muscle at 10 mg/kg, po after 30 mins by UHPLC-MS analysis; format: ADME, organism-based; parameters: route oral, time 30 min, dose 10 mg/kg; in short: as §2
[24] = Tmax in C57BL/6J mouse thigh muscle at 10 mg/kg, po by UHPLC-MS analysis; format: ADME, organism-based; in short: as §2
[25] = Half life in C57BL/6J mouse thigh muscle at 10 mg/kg, po by UHPLC-MS analysis; format: ADME, organism-based; in short: as §2
[26] = AUC (0 to 8 hrs) in C57BL/6J mouse thigh muscle at 10 mg/kg, po by UHPLC-MS analysis; format: ADME, organism-based; parameters: time < 8 hr, route oral, dose 10 mg/kg; details: in vivo; in short: as §2
[27] = molecular target: T1, Serine/threonine-protein kinase mTOR; assay: Displacement of alexa fluor 647-labeled kinase tracer 314 from recombinant human N-terminal GST-fused mTOR (1360 to 2549 residues) expressed in baculovirus expression system by TR-FRET assay relative to parent compound
[28] = Ratio of drug level in brain to plasma in C57BL/6J mouse at 10 mg/kg, po by UHPLC-MS analysis; format: ADME, organism-based; details: brain and plasma, read-out: BPR; in short: as §3
Mus musculus [29] = assay: Increase in glucose level in C57BL/6J mouse plasma at 10 mg/kg, po measured after 2 hrs by UV/Vis spectrometry analysis; format: functional, organism-based
In short: (§4)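 Male C57BL/6J mice given a single oral 10 mg/kg dose. Plasma glucose and insulin levels followed over time after dosing. Mean ± SEM.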

Mus musculus [30] = assay: Increase in insulin level in C57BL/6J mouse plasma at 10 mg/kg, po measured after 2 hrs by UV/Vis spectrometry analysis; format: functional, organism-based; in short: as §4
OVCAR-3 [31] = assay: Antitumor activity against human OVCAR-3 cells xenografted in BALB/c nude mouse assessed as tumor growth inhibition at 6.3 mg/kg, po qd administered for 28 days starting from day 17 post inoculation and measured on day 45; format: functional, organism-based; details: time 28.0 day
In short: (§5)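 BALB/c nude mice inoculated subcutaneously with 5 × 10^6 OVCAR-3 cells on day 0. From day 17, dosed orally once daily for 28 days; controls received vehicle QD. Tumor size tracked over time, tumor weight taken at day 45, body weight recorded at set time points. n = 8, mean ± SEM; two-way ANOVA with Bonferroni or Dunnett's correction.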

[32] = Toxicity in BALB/c nude mouse xenografted with human OVCAR3 cells assessed as effect on body weight at 6.3 mg/kg, po qd administered for 28 days starting from day 17 post inoculation; format: organism-based; details: in vivo, 672 h, time 28 day; in short: as §5
[33] = Toxicity in BALB/c nude mouse xenografted with human OVCAR3 cells assessed as maximum tolerated dose; details: in vivo
[34] = Toxicity in po dosed Wistar female rat assessed as NOAEL administered via gavage for 14 consecutive days; format: organism-based; details: in vivo, time 14 day
In short: (§6)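 14-day pilot toxicokinetic study in Wistar rats (males and females assessed separately) and beagle dogs. NOAEL was set in mg/kg/day.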

[35] = Toxicity in po dosed Wistar male rat assessed as NOAEL administered via gavage for 14 consecutive days; format: organism-based; details: in vivo, time 14 day; in short: as §6
[36] = Toxicity in po dosed Beagle dog assessed as NOAEL administered via gavage for 14 consecutive days; format: organism-based, Canis lupus familiaris; details: in vivo, time 14 day; in short: as §6
OVCAR-3 [37] = assay: Antitumor activity against human OVCAR-3 cells xenografted in BALB/c nude mouse assessed as effect on tumor size at 6.3 mg/kg, po qd administered for 28 days starting from day 17 post inoculation and measured on day 45 (reference value: 1031 mm3); details: time 28 day

## Nc1ncc(-c2nc(N3CCOCC3)nc(N3C[C@H]4CC[C@@H](C3)O4)n2)c(C(F)F)n1
mTORC2
  IC50: 84 nM
mTORC1
  IC50: 139 nM
[1]
  Ki: 4.4 nM
[2]
  Ki: 29 nM

## Nc1ncc(-c2nc(N3CCOCC3)nc(N3CCOCC3)n2)c(C(F)F)n1
[3]
  permeability: 8.196 ×10⁻⁶ cm/s
mTORC2
  IC50: 17 nM
mTORC1
  IC50: 61 nM
[2]
  Ki: 33 nM
[4]
  solubility thermodynamic at 24 h: > 1 µg/mL
[5]
  solubility thermodynamic at 24 h: 13.6 µg/mL (≈ 34.5 µM)
Cytochrome P450 1A2
  IC50: > 100000 nM
Cytochrome P450 2C19
  IC50: > 100000 nM
Cytochrome P450 2D6
  IC50: > 100000 nM
Cytochrome P450 3A4
  IC50: > 100000 nM
[6]
  CLH: 1.5 µL/min
[7]
  CLH: 7 µL/min
[8]
  CLH: 6.7 µL/min
[9]
  CLH: 4 µL/min
[10]
  t1/2: 8.67 h
[11]
  t1/2: 3.208 h
[12]
  t1/2: 3.528 h
[13]
  t1/2: 5.775 h
[14]
  Cmax: 3282 ng/mL
[15]
  Tmax: 1 h
[16]
  half-life: 1.7 h
[17]
  AUC: 10315 ng·h/mL
[18]
  CL/F: 15.6 mL/min/kg
[19]
  Cmax: 1020 ng/mL
[20]
  Tmax: 0.5 h
[21]
  half-life: 1.6 h
[22]
  AUC: 2757 ng·h/mL
[23]
  Cmax: 1810 ng/mL
[24]
  Tmax: 0.5 h
[25]
  half-life: 1.6 h
[26]
  AUC: 4526 ng·h/mL
[27]
  Ratio Ki: 2
[28]
  Kp: 0.3
Mus musculus [29]
  Activity: Active
Mus musculus [30]
  Activity: Active
OVCAR-3 [31]
  growth inhibition (GI): Active
[32]
  Activity: Non-Toxic
[33]
  MTD: 6.3 mg/kg
[34]
  NOAEL at 336 h: 2.4 mg/kg
[35]
  NOAEL at 336 h: 3.6 mg/kg
[36]
  NOAEL at 336 h: 10 mg/kg
OVCAR-3 [37]
  Activity: 397 mm3

## C[C@@H]1COCCN1c1nc(-c2cnc(N)nc2C(F)F)nc(N2CCOCC2)n1
mTORC2
  IC50: 64 nM
mTORC1
  IC50: 116 nM
[1]
  Ki: 2.7 nM
[2]
  Ki: 21 nM

## Nc1ncc(-c2nc(N3CCOCC3)nc(N3[C@@H]4CC[C@H]3COC4)n2)c(C(F)F)n1
mTORC2
  IC50: 73 nM
mTORC1
  IC50: 91 nM
[1]
  Ki: 3.4 nM
[2]
  Ki: 14 nM
